Assay results gathered from unrelated publications.

O=C1CCC(N2C(=O)c3cccc(NCc4cn(Cc5ccc(-c6nc7cc(-c8ccccc8)ccn7c6Nc6ccc(C(=O)O)cc6)cc5)nn4)c3C2=O)C(=O)N1 (stereo not drawn)
CC50 (HCT-116; cell growth or viability; 72 h): 193 µM

COCC(=O)N1CCC[C@H](C(=O)NCc2nc(-c3ccc(C#N)cc3)cs2)C1
AUC (male Sprague-Dawley rat, plasma; oral, 3 mg/kg): 120 µM·h

O=c1[nH]cc(F)c(=O)[nH]1
viability (PC-9; cell growth or viability, CCK-8; 50 µM): 31.9%

CN(Cc1cn(Cc2ccc(-c3nc4cc(-c5ccccc5)ccn4c3Nc3ccc(C(=O)O)cc3)cc2)nn1)c1cccc2c1C(=O)N(C1CCC(=O)NC1=O)C2=O (stereo not drawn)
CC50 (HCT-116; cell growth or viability; 72 h): 190 µM

COc1nc(-c2cccc(-c3ccccc3)c2C)ccc1CNCCNC(=O)CCCCCCCCCCC(=O)N1CCN(CCNC(=O)c2cc3c(=O)n4cccc(C)c4nc3n(CCc3cccs3)c2=N)CC1
AUC(0-inf) (male Sprague-Dawley rat, plasma; intraperitoneal, 4 mg/kg): 2450 ng·h/mL

C[C@H]1Oc2cc(cnc2N)-c2c(nn(C)c2C#N)CN(C)C(=O)c2ccc(F)cc21
AUC(0-t) (male Sprague-Dawley rat, plasma; oral, 5 mg/kg, single dose): 1780 ng·h/mL

COc1cccc2c(N3CCC(CCP(=O)(O)O)CC3)ncnc12
half-life (EMT6; female BALB/c, tumour; subcutaneous, 50 mg/kg, tumour-bearing): 396 min

COCC(=O)N1CCC[C@H](C(=O)NCc2nc(-c3ccccc3)cs2)C1
AUC (male Sprague-Dawley rat, plasma; oral, 3 mg/kg): 110 µM·h

C=C(CC(=O)OCOC(=O)OC(C)C)C(=O)O
Papp (PAMPA; 10 µM, 4 h, pH 7.4): < 1 ×10⁻⁶ cm/s
